Bioassay records deposited in PubChem by several laboratories.
CHOP UPR activ: activators of apoptotic CHOP UPR arm, primary screen, cell-based, CHO-CHOP luciferase reporter, luminescence, uHTS; UPR activation; percent of tunicamycin response over DMSO baseline; activation, % at 10 µM; hit rate 0.34% among 330,000;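 active means at 10 µM dose, activation of 40% or more, normalized to positive control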;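 further: 100% = tunicamycin at 10 µg/mL and 0% = DMSO alone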
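measured by = luciferase luminescence | assay system = CHO-CHOP cells, stable luciferase reporter of PERK-eIF2a-CHOP signalling | amount = 500 reporter cells seeded per well | timing = 6 h compound exposure at 37 °C after overnight seeding | controls = positive tunicamycin 10 µg/mL, negative DMSO alone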
Mdm2-MdmX inh: inhibitors of human Mdm2-MdmX association, primary screen, cell-based, luminescence, split luciferase, SaOS-2, uHTS; hit rate 3% among 330,000; SaOS-2 split-luciferase Mdm2/MdmX complementation; Protein Mdm4 (Homo sapiens) + E3 ubiquitin-protein ligase Mdm2 (Homo sapiens), …; inhibition, % at 8 µM; AID 485346, 2010;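 active means inhibition of at least 50% at 8 µM in the primary screen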
Target sequence (O15151 whole entry, looked up): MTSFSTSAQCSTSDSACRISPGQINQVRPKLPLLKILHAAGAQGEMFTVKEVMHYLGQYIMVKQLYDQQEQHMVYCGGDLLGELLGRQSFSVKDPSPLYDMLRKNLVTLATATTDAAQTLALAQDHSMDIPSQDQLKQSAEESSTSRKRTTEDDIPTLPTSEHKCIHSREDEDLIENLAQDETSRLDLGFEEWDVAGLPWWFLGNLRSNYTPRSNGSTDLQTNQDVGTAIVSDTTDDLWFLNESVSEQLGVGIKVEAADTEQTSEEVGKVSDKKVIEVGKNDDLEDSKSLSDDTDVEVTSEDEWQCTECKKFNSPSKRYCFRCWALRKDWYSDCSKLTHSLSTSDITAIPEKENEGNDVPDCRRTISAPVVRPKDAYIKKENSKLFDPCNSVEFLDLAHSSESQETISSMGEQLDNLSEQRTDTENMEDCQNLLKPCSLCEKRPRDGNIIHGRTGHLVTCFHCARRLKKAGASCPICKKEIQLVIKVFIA
Target sequence (Q00987 whole entry, looked up): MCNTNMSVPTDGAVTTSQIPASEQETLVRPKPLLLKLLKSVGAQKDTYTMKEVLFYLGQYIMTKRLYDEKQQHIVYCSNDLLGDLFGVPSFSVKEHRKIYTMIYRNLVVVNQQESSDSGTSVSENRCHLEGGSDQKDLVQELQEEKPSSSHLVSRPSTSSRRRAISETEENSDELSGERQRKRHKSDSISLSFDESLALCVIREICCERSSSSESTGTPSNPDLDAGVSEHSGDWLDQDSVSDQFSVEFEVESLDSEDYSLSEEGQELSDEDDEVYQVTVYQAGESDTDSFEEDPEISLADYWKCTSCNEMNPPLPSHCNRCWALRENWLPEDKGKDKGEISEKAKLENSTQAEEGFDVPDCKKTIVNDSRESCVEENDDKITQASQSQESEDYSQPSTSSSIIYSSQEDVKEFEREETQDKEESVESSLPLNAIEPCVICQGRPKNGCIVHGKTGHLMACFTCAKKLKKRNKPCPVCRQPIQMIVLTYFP
XBP1 UPR activ: activators of adaptive XBP1 UPR arm, primary screen, cell-based, CHO-XBP1 luciferase reporter, luminescence, uHTS. IRE1-XBP1 UPR activation; percent of tunicamycin response, DMSO as zero. activation, % at 20 µM. hit rate 0.33% among 330,000. AID 463104, 2010;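 active means versus positive control, 20 µM dose yields 30% or more activation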;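 further: 100% = tunicamycin at 10 µg/mL and 0% = DMSO only wells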
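Material: CHO cell line with stable XBP1 luciferase reporter; schedule: 16-18 h cell attachment at 37 °C, then 6 h compound exposure; signal: glow luminescence from Steady-Glo reagent; medium: serum-containing F12 medium, 10% FBS; benchmarks: tunicamycin 10 µg/mL and vehicle-only wells; read-out: percent activation relative to tunicamycin reference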
Beta cell apopt: inhibitors of cytokine-induced beta cell apoptosis, primary screen, luminescence | INS-1E cytokine-induced death, ATP luminescence, 48 h; percent of positive-control rescue, neutral wells zero | AID 435005, 2010 | protection from apoptosis, % (test concentration not listed) | hit rate 0.8% among 300,000;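 active means Every replicate reaches about 75%, or at least half do and their mean reaches it too, limit read from the data; inconclusive means At least half of replicates reach the limit but their mean does not; inactive means Under half of replicates reach the limit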;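 further: 0% = cytokine-treated negative control wells and 100% = positive control rescue; higher means more ATP so stronger rescue from cytokine killing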
SKKanGAS inh: S. pyogenes SKKanGAS growth inhibitors in kanamycin, primary screen, streptokinase expression inhibitor project, SKKanGAS strain, BacTiter-Glo luminescence; 6 h; inhibition, % at 7.5 µM; hit rate 1.3% among 300,000; AID 1662, 2009;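 active means mean replicate score, as percent of positive control median, at least 50; inconclusive means mean below 50 but one replicate at or above 50; inactive means mean and every replicate below 50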;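 further: strain carries kanamycin resistance gene driven by streptokinase promoter and grows in 40 µg/ml kanamycin; loss of luminescence reflects streptokinase promoter inhibition or plain growth inhibition; 0% = median of DMSO wells and 100% = positive control at its reference dose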
CSC inhib: cancer stem cell viability inhibitors, primary screen, luminescence | AID 2717, 2010 | cancer stem cell-like cells viability | hit rate 1.1% among 300,000 | inhibition, % at 7.5 µM; in the data active means inhibition above about 75%; inconclusive means no clear call, values can overlap the other calls; tested in HMLE shEcad cells
* marks the source's active call; other numbers are inactive results; u = inconclusive; x = no result shown. This is a sample that favours compounds with a hit; in the whole collection about 4.8% have one here.

SMILES	CHOP UPR activ	Mdm2-MdmX inh	XBP1 UPR activ	Beta cell apopt	SKKanGAS inh	CSC inhib
COc1cc(C(=O)Nc2cc(S(C)(=O)=O)ccc2Cl)ccc1OCC(=O)N1CCOCC1	2.9	4.6	-3.2	0.8	x	-4.0
N#Cc1c(N)nc2c(c1-c1cccc(O)c1)CCCCCC2	0.7	34.8	3.2	-3.0	-9.1	81.8*
COc1ccc(OCCn2c(=N)n(CCO)c3ccccc32)cc1	-1.2	12.8	-0.8	-0.6	3.3	-20.3
O=C1COc2ccc(C(=O)COC(=O)c3sc4ccccc4c3Cl)cc2N1	-1.7	19.7	47.3*	1.9	-4.2	8.9
C=C1c2cccc(O)c2C(O)=C2C(=O)[C@]3(O)C(O)=C(C(N)=O)C(=O)[C@@H](N(C)C)[C@@H]3[C@@H](O)[C@H]12	0.5	-12.0	0.7	-1.6	106.3*	-15.3
COc1cccc(/C=N/NC(=O)c2nnn(-c3nonc3N)c2CN(C)c2ccccc2)c1	2.6	-0.3	-2.4	0.2	15.3	-2.6
COc1cccc2cc(C(=O)NCCc3ccccc3)oc12	3.8	-44.5	1.9	4.7	0.8	-3.5
Cc1[nH]n(-c2ccccc2)c(=O)c1N=Nc1ccc2c(c1)OCCO2	4.4	-175.0	7.9	3.8	7.5	-3.0
Oc1ccc(C2=NN(c3ccccc3)C(c3ccc(F)cc3)C2)cc1 (stereo not given)	2.9	2.6	4.4	-1.6	81.0*	u
C#CCOCCOCCOCCNc1nc(N2CCN(C(=O)CCCCCCCCCCNC(=O)Cn3cc(CCCCCN)nn3)CC2)nc(N2CCN(C(=O)CCCCCCCCCCNC(=O)[C@H]([C@@H](C)CC)n3cc(CCCCN=C(N)N)nn3)CC2)n1	-0.2	10.1	5.2	86.4*	x	161.3*
Cn1nc(CC(=O)Nc2ccc3c(c2)OCCO3)c2ccccc2c1=O	6.4	30.7	-3.4	75.4*	-0.6	1.2
CC(CCC(C)C(C)(C)C)[C@@H]1CC[C@H]2C3C[C@H](OS(O)(=S)=S)[C@H]4C[C@H](OS(O)(=S)=S)[C@@H](OS(O)(=S)=S)C[C@]4(C)[C@H]3CC[C@]12C (stereo not given in full) (tested in a mixture with another compound)	0.0	-18.5	-1.6	-0.8	x	98.4*
Cc1nc2sccn2c(=O)c1CCN1CCC(=C(c2ccc(F)cc2)c2ccc(F)cc2)CC1	1.1	36.8	-8.1	-1.6	-1.5	79.3*
O=C(c1ccccc1F)N1CCN(c2cccc(C(F)(F)F)c2)CC1	0.5	15.5	-1.0	0.2	-2.9	-4.6
OCCCNc1cc(-c2ccccc2)nc2cc(-c3ccc(F)cc3)nn12	3.9	11.6	-2.1	17.7	30.2	83.5*
O=C(Nc1cccc(NC(=O)c2ccc([N+](=O)[O-])o2)c1)c1ccco1	7.5	19.9	-5.4	-3.1	u	86.7*
c1ccc2c(c1)nc(Nc1ccc(N3CCCCC3)cc1)c1nncn12	-1.4	24.8	-2.6	-3.6	59.1*	-11.7
NC(=O)c1cc([N+](=O)[O-])ccc1NCc1ccc(O)cc1	-2.4	7.2	0.9	-3.8	x	u
CC(C)(C)OC(=O)NCCCC[C@@H](C(=O)NCCCCCCCCCCC(=O)N1CCN(C(=O)OC(C)(C)C)CC1)n1cc(CCCC(=O)O)nn1	-0.6	12.2	-2.1	0.3	x	-0.7
Cc1ccc(C2=NN(CC(=O)NCCC(C)C)C(=O)CC2)cc1	-2.0	-24.3	-3.7	5.2	-6.1	-7.7
Sc1nnc(-c2ccc(Cl)cc2)n1Cc1ccccc1	0.4	3.9	-1.8	6.2	x	76.3*
COc1ccc(C(=O)Cn2nnc(-c3ccccc3NC(=O)c3ccco3)n2)cc1	-0.6	12.0	4.9	-2.9	54.5*	34.9
COc1cccc(-c2nn(-c3ccccc3)cc2C(=O)Nc2nccs2)c1	5.8	35.3	2.9	9.4	61.6*	25.5
O=C(Nc1ccc(OC(F)(F)F)cc1)C1CCCN(S(=O)(=O)c2cnc[nH]2)C1 (stereo not given)	0.6	22.5	-4.0	2.6	99.1*	-13.0
COC(=O)C1C(=O)C2=C(CC1C)NC(=O)CC2c1cccc(C)c1 (stereo not given)	-2.2	-6.5	-3.2	12.8	1.1	101.0*
SMILES	CHOP UPR activ	Mdm2-MdmX inh	XBP1 UPR activ	Beta cell apopt	SKKanGAS inh	CSC inhib
Fc1ccccc1CNc1ccc(Cl)c(Cl)c1	3.2	2.0	0.8	-7.6	56.2*	2.8
COC(=O)c1c(-c2ccc(OC)cc2)oc2ccc(-c3cc(OC)c(OC)c(OC)c3)cc12	0.7	18.2	0.9	1.6	20.0	100.3*
Oc1ccccc1C=NC(c1ccccc1)C(O)c1ccccc1 (stereo not given)	2.6	-2.5	1.1	-6.6	-1.2	-11.9
COc1ccc(NC(=O)CSc2nnnn2C2CC3C=CC2C3)cc1 (stereo not given)	2.8	7.8	-3.9	1.1	-5.2	-20.0
O=C(/C=C/c1cn(-c2ccccc2)nc1-c1ccccc1)Nc1ccc(C(=O)O)cc1	5.0	9.0	5.4	0.4	49.9*	10.2
CCC(C)c1ccc(NC(=O)COc2c(F)c(F)c(C(F)(F)F)c(F)c2F)cc1 (stereo not given)	0.4	10.6	-3.4	3.5	67.0*	61.0
CCN(CC(=O)Nc1ccc(NC(C)=O)cc1)C(=O)/C=C/c1ccc(C)o1	0.9	14.7	-2.5	3.9	x	x
Cc1cc(=O)[nH]c2nnc(-c3ccc(Cl)cc3)n12	-1.1	-2.9	-1.4	x	4.7	x
CCN(C(=O)Cn1nnc(-c2ccccc2)n1)C1CCS(=O)(=O)C1 (stereo not given)	-1.5	-2.1	0.0	-0.8	-2.9	-9.0
COC(=O)c1ccccc1NC(=O)c1ccccc1OC	1.0	4.8	4.2	0.4	-3.2	-3.8
CCOC(=O)c1csc(Nc2nc3ccc(F)cc3s2)n1	39.9	-4.5	4.2	22.2	52.7*	33.6
CCN(CC(O)COCc1ccc(Cl)cc1)C1CCCCC1 (stereo not given)	-2.3	0.7	-1.4	-3.0	-4.4	4.3
Cc1c(NC(=S)N/N=C\c2ccccc2O)c(=O)n(-c2ccccc2)n1C	1.0	9.0	-1.6	2.1	-3.3	-2.2
CCc1ccc(/C=C2/SC(=S)N(CC(=O)Nc3nc4ccccc4s3)C2=O)cc1	1.8	-39.9	5.3	0.3	79.3*	17.6
Cc1ccc(C)c(SCC(=O)Nc2cccc(S(=O)(=O)NC3=NCCCCC3)c2)c1	1.4	-21.7	-2.4	-10.8	-3.9	-3.5
CCOC(=O)c1ccc(CC2S/C(=C(\C#N)C(C)=O)NC2=O)cc1 (stereo not given)	2.4	4.3	-3.1	-0.8	15.7	11.9
CCc1ccccc1NC(=O)NNS(=O)(=O)c1cc(C)ccc1C	-0.5	-3.1	-8.6	-13.4	51.2*	-3.2
Cn1c(C=O)c(C#Cc2ccccc2)c2ccccc21	11.8	41.1	3.1	-0.7	x	20.2
C/C(=N/NC(=O)c1nnn(-c2nonc2N)c1-c1ccccc1)c1ccncc1	0.2	23.6	-2.6	0.5	6.3	-4.3
CCc1ccc(NC(=O)C(C)Sc2ccc(S(=O)(=O)N3CCN(C)CC3)cn2)cc1 (stereo not given)	-0.4	7.9	-0.1	1.7	x	x
